This note sets out measurements from ChEMBL document CHEMBL4024710, “Discovery of novel 1,2,3,4-tetrahydrobenzo[4, 5]thieno[2, 3-c]pyridine derivatives as potent and selective CYP17 inhibitors” (Eur J Med Chem, 2017).

Series [1] concerns the target T1, Steroid 17-alpha-hydroxylase/17,20 lyase (Rattus norvegicus, UniProt P11715).
T1 sequence (P11715 whole entry): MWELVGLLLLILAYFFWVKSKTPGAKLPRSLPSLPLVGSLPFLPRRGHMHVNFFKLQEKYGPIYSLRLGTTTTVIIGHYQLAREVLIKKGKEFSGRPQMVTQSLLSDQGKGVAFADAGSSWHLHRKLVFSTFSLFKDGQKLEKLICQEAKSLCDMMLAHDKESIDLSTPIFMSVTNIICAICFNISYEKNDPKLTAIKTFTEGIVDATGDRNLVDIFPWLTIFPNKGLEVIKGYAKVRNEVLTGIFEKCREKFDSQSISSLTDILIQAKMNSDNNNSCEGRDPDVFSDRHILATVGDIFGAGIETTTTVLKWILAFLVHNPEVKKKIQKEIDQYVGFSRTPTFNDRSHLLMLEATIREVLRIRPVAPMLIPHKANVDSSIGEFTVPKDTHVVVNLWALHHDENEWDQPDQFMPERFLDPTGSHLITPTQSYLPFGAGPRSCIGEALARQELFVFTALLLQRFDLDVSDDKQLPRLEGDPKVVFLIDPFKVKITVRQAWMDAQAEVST
Nature of the series: Inhibition of CYP17 in Sprague-Dawley rat testes microsomes using 17-alpha hydroxyprogesterone as substrate and NADPH as cofactor pretreated for 5 mins followed by substrate and cofactor addition after 60 mins by LC/Ms analysis. Details: species or system Testis. Summed up:
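Rat testis microsomes from male SD rats weighing 220–250 g, prepared at 4 °C by differential centrifugation (9000 g, then 105,000 g pellet). 2 µg protein in 0.05 M phosphate pH 7.5 preincubated with inhibitor 5 min at 25 °C. Started with 10 µM 17α-hydroxyprogesterone plus 4.2 mM NADPH, 60 min at 25 °C, stopped with methanol. Androstenedione measured by LC/MS; IC50 is the mean of at least three experiments.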

The target of series [2] is T2, Steroid 17-alpha-hydroxylase/17,20 lyase (Homo sapiens, UniProt P05093).
T2 sequence (P05093 whole entry): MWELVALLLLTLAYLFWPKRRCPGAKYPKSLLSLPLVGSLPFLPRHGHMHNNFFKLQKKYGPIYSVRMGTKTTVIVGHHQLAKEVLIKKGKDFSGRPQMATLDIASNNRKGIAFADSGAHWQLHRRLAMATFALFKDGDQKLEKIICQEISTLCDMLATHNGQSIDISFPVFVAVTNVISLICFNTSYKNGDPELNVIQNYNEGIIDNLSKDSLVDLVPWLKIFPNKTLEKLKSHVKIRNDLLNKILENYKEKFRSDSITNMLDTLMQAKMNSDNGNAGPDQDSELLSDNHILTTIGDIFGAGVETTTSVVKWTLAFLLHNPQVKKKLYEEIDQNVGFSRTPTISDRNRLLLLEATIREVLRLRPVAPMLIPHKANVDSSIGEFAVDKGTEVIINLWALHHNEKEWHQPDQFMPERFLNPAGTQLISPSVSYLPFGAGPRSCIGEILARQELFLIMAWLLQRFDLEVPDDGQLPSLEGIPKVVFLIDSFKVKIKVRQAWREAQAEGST
Nature of the series: Inhibition of recombinant human CYP17 expressed in human A549 cell membranes using 17-alpha hydroxyprogesterone as substrate and NADPH as cofactor pretreated for 5 mins followed by substrate and cofactor addition after 60 mins by LC/MS analysis. Put shortly: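 Enzyme source was purified membranes of A549 cells expressing human CYP17 from an adenoviral vector. 2 µg membrane protein in 0.05 M phosphate pH 7.5 with inhibitor, preincubated 5 min at 25 °C. Reaction started with 10 µM 17α-hydroxyprogesterone and 4.2 mM NADPH, run 60 min at 25 °C, methanol stop. Androstenedione quantified by LC/MS; IC50 is the mean of at least three experiments.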

For series [3], the target named is T2, Steroid 17-alpha-hydroxylase/17,20 lyase. Kind of series: Potency index, ratio of abiraterone IC50 to compound IC50 for recombinant human CYP17 expressed in human A549 cell membranes. The series is classed as cell-based. Put shortly: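 Human CYP17 came from purified membranes of A549 cells expressing the cloned gene through an adenoviral system. 2 µg membrane protein was preincubated with inhibitor in 0.05 M phosphate buffer, pH 7.5, at 25 °C for 5 min. The reaction was started with 10 µM 17α-hydroxyprogesterone and 4.2 mM NADPH, run 60 min at 25 °C and stopped with methanol. Androstenedione was quantified by LC/MS.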

A further series deals with Cytochrome P450 3A4 (Homo sapiens, UniProt P08684). Kind of series: Inhibition of human hepatic CYP3A4. The series is classed as ADME.
Chain of Cytochrome P450 3A4 (P08684 whole entry): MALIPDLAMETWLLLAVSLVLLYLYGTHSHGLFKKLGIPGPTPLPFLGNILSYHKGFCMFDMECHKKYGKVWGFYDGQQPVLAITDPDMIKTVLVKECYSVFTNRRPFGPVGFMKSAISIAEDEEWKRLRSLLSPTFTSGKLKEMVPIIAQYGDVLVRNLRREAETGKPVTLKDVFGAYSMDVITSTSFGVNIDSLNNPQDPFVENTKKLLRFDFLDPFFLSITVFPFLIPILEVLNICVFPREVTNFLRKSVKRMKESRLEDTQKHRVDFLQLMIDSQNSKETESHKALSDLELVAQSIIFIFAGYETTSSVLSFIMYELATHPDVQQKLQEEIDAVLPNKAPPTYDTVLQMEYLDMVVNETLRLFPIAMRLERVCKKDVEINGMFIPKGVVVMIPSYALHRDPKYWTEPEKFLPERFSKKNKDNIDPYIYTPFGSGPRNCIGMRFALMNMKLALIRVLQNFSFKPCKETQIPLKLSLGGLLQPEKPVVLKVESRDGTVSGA
The target in series [4] is T3, CYP1A2 (Homo sapiens, UniProt P05177).
T3 sequence (P05177 whole entry): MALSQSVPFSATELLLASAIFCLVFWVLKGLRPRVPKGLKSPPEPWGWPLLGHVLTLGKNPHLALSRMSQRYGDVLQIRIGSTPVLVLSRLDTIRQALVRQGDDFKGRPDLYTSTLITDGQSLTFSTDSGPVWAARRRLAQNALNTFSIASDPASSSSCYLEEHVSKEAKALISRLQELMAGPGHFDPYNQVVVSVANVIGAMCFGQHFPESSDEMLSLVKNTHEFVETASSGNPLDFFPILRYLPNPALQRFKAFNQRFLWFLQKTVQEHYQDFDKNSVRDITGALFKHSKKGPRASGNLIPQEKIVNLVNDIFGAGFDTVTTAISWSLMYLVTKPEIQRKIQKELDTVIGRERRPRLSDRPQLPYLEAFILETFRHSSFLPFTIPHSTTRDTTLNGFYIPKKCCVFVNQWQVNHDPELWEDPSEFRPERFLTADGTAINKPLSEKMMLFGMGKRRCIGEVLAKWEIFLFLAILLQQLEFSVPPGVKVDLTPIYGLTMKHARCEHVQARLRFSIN
Nature of the series: Inhibition of human hepatic CYP1A2 at 1 uM relative to control. In kind it is ADME.

In series [5] the target is T3, CYP1A2. Kind of series: Inhibition of human hepatic CYP1A2 at 10 uM relative to control. In kind it is ADME.
Series [6] has as its target T4, CYP2C9 (Homo sapiens, UniProt P11712). Kind of series: Inhibition of human hepatic CYP2C9 at 1 uM relative to control. In kind it is ADME.
Series [7] has as its target T4, CYP2C9. Nature of the series: Inhibition of human hepatic CYP2C9 at 10 uM relative to control. The series is classed as ADME.
Series [8] concerns the target T5, CYP2C19 (Homo sapiens, UniProt P33261). Nature of the series: Inhibition of human hepatic CYP2C19 at 1 uM relative to control. The series is classed as ADME.
Series [9] deals with T5, CYP2C19. Nature of the series: Inhibition of human hepatic CYP2C19 at 10 uM relative to control. The series is classed as ADME.
Series [10] deals with T6, CYP2D6 (Homo sapiens, UniProt P10635). Kind of series: Inhibition of human hepatic CYP2D6 at 1 uM relative to control. In kind it is ADME.
T6 sequence (P10635 whole entry): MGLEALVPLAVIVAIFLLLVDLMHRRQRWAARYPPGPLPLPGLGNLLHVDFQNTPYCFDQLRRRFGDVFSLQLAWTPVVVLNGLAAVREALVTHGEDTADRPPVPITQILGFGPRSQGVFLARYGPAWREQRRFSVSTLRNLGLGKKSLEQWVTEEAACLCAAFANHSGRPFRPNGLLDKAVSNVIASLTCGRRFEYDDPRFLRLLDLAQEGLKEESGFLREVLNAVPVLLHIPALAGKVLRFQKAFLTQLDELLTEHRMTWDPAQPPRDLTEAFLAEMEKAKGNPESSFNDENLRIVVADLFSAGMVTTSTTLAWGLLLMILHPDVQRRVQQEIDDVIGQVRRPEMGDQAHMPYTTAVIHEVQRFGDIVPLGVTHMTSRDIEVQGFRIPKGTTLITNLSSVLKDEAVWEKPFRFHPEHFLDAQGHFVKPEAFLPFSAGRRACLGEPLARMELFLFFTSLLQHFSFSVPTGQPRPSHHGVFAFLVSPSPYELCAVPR
The target in series [11] is T6, CYP2D6. Nature of the series: Inhibition of human hepatic CYP2D6 at 10 uM relative to control. The series is classed as ADME.
A further series has as its system Rattus norvegicus. Nature of the series: Suppression of serum testosterone levels in po dosed Sprague-Dawley rat administered as single dose measured up to 24 hrs post dose by ELISA. The series is classed as functional, organism-based. Summed up:
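Serum was sampled before dosing and at 2, 4, 8 and 24 h. Testosterone was measured by ELISA and expressed as % of the mean pretreatment value; mean ± SEM, n = 6.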

The target in series [12] is T2, Steroid 17-alpha-hydroxylase/17,20 lyase. Nature of the series: Residual CYP17 activity in human NCI-H295R cells assessed as testosterone production at 1 uM measured after 72 hrs relative to control.

T4 sequence (P11712 whole entry): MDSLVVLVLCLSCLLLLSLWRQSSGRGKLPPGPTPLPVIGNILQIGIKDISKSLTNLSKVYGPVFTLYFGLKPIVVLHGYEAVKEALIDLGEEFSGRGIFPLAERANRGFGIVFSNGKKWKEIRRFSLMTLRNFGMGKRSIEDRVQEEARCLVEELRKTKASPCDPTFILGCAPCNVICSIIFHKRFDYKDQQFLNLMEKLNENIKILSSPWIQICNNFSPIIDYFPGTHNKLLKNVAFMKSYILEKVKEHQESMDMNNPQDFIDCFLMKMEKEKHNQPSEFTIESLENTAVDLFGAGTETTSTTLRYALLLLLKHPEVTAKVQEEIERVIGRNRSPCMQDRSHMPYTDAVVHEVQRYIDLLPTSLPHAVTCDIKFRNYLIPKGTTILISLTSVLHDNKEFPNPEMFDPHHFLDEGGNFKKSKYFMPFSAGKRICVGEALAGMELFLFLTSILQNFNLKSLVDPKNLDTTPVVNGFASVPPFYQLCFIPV
T5 sequence (P33261 whole entry): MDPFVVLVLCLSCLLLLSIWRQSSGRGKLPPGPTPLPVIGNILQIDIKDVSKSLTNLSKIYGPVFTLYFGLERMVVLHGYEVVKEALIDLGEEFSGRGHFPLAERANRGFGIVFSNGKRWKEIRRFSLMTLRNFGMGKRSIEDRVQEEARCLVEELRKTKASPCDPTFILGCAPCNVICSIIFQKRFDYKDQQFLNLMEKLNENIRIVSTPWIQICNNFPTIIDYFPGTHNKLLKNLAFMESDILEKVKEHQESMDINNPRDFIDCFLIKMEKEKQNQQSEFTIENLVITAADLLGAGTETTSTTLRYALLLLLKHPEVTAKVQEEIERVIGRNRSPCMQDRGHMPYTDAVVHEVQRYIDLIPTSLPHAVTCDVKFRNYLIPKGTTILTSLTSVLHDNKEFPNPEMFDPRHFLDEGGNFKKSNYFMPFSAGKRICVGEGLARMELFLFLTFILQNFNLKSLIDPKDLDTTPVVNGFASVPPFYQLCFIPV

Turning to `Cc1ccncc1CN1CCc2c(sc3ccc(F)cc23)C1`, the IC50 in series [1] came out at 15.8 nM; in series [2], 20.1 nM; against Cytochrome P450 3A4, 8560 nM. For the same compound, the “Ratio IC50” value in series [3] amounted to 1.5. In addition, the inhibition at 1 µM against CYP1A2 [4] was found to be 16.3%; at CYP2C9 [6], 0%; on CYP2C19 [8], 11.7%; against CYP2D6 [10], 12%. Further, the inhibition at 10 µM was found to be 62.2% at CYP1A2 [5], 21.8% against CYP2C9 [7], 65.2% on CYP2C19 [9] and 56.8% against CYP2D6 [11]. The Activity result in the series with Rattus norvegicus is “Dose-dependent effect”. Besides, the residual activity at 1 µM in series [12] is 52%.

For orientation: IC50 means the concentration that inhibits the measured activity by half. Usually inhibition stands for the percentage by which the read-out fell short of the control. Low values mean a response near the control, high ones a response far below the control. What is called residual activity is the share of the control activity or signal that is left under treatment.
